This passage reports relative potency (PGF2α = 1) results from ChEMBL document CHEMBL1121536, “C(14)-fluorinated prostaglandins: synthesis and biological evaluation of the methyl esters of (+)-14-fluoro-, (+)-15-epi-14-fluoro-, (+)-13(E)-14-fluror-, and (+)-13(E)-15-epi-14-fluoroprostaglandin F2 alpha” (1980).

Bounds are passed on as bounds.

For assay [1], the system named is Cricetinae gen. sp. In words: The compound was evaluated for the antifertility activity in hamster at 12.5 ug administered subcutaneously. The format is functional, Cricetulus griseus. A digest of the protocol:
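Hamsters were dosed subcutaneously, daily, in groups of ten. The minimum effective dose was the lowest dose per hamster per day giving no pregnancies (no implants) in the group. Potency was derived by comparing each compound's minimum effective dose with that of natural PGF2α.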

The next assay relates to Gerbillinae. The assay is described as follows: The compound was evaluated for the gerbil colon contraction in vitro on colon strips.
The subject of assay [2] is Cricetinae gen. sp. In words: The compound was evaluated for the hamster uterine contraction in vitro on uterine strips.

In the case of `CCCCC[C@@H](O)/C=C/[C@@]1(F)[C@H](O)C[C@H](O)[C@@H]1C/C=C\CCCC(=O)OC`, the relative potency (PGF2α = 1) in the assay on Cricetinae gen. sp. [1] turned out to be 1; in the assay on Gerbillinae, 0.011; in the assay on Cricetinae gen. sp. [2] it was 0.022.
Regarding `CCCCC[C@H](O)/C(F)=C/[C@@H]1[C@@H](C/C=C\CCCC(=O)OC)[C@@H](O)C[C@H]1O`, the relative potency (PGF2α = 1) was less than 0.5 with Cricetinae gen. sp. [1], 0.023 in the assay on Gerbillinae and 0.263 in the assay on Cricetinae gen. sp. [2].
Taken in the same sequence, the figures for `CCCCC[C@@H](O)/C(F)=C/[C@@H]1[C@@H](C/C=C\CCCC(=O)OC)[C@@H](O)C[C@H]1O` were 0.5, 0.0034 and 0.025.
On to `CCCCC[C@H](O)/C(F)=C\[C@@H]1[C@@H](C/C=C\CCCC(=O)OC)[C@@H](O)C[C@H]1O`, for which the relative potency (PGF2α = 1) in the assay with Cricetinae gen. sp. [1] is less than 0.1; in the assay with Gerbillinae, 0.002; with Cricetinae gen. sp. [2], 0.0002.
Taken in the same sequence, the figures for `CCCCC[C@@H](O)/C(F)=C\[C@@H]1[C@@H](C/C=C\CCCC(=O)OC)[C@@H](O)C[C@H]1O` were more than 1, 0.15 and 0.36.
Consider `CCCCC[C@H](O)/C=C/[C@@]1(F)[C@H](O)C[C@H](O)[C@@H]1C/C=C\CCCC(=O)OC`, for which the relative potency (PGF2α = 1) was found to be 12.5 in the assay on Cricetinae gen. sp. [1], 0.001 in the assay with Gerbillinae and 0.28 with Cricetinae gen. sp. [2].
